Compound activity deposited in PubChem by The Scripps Research Institute Molecular Screening Center.
HTRA1 inhibitor = inhibitors of human serine peptidase HTRA1; Q92743; recombinant HTRA1, FP-rhodamine activity-based probe, fluorescence polarization; inhibition, % at 5.96 µM; 340,000 compounds, 0.5% hits; AID 504803; in the data active means inhibition above about 36%
Target sequence (Q92743 whole entry, looked up): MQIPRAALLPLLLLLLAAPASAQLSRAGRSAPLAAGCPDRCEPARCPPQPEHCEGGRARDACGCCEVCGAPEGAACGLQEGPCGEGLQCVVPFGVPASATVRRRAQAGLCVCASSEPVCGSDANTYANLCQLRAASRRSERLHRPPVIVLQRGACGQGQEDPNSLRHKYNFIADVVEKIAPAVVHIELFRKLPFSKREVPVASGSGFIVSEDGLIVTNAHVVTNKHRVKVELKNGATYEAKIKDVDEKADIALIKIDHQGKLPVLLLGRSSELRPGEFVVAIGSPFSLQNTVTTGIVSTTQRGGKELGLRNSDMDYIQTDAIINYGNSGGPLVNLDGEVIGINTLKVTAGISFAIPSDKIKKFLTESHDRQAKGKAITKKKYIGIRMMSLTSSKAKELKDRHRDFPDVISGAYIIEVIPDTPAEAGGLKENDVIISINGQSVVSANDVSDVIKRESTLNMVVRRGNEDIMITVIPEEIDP
TCR CD3 inh = blocks the human TCR-CD3 interaction | AID 651800 | TAMRA-labeled TCR probe fluorescence, biochemical | inhibition, % at 9.4 µM | 360,000 compounds, 0.37% hits;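 further: recombinant mutant TCR 2C K166C tagged with TAMRA read by polarization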
LEDGF integ inh = blocks HIV-1 LEDGF/p75-dependent DNA integration. TR-FRET IN-LEDGF/p75 DNA integration, Eu/Cy5. inhibition, % at 3.7 µM. 370,000 compounds, 0.64% hits. AID 743269;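 active means inhibition above the screen-wide mean plus 3 SD, cut at about 13% in these data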;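 further: signal is the Cy5 over europium emission ratio at 671 and 618 nm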
TDP2 absorb = blocks human TDP2 phosphodiesterase activity. recombinant TDP2, T5PNP hydrolysis, p-nitrophenol absorbance 415 nm. 370,000 compounds, 0.34% hits. inhibition, % at 12.8 µM;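 active means inhibition above the mean of all tested compounds plus 3 SD, set per campaign, cut at about 25% in these data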
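System – recombinant human TDP2 · Amount – 120 nM TDP2 per well · Buffer or medium – Mg2+-containing Tris-HCl buffer, pH 7.5 · Reagent – T5PNP substrate, 5 mM · Dosing – 12.8 µM single point, 1% DMSO · Incubation – 2 h at 37 °C · Measured by – epi absorbance · Read-out basis – percent inhibition · Benchmarks – high control without enzyme, low control DMSO plus TDP2 · Repeats – singlicate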
mABHD4 FP = inhibitors of mouse ABHD4. purified mABHD4, FP-Rh probe fluorescence polarization. inhibition, % at 8.92 µM. 370,000 compounds, 0.54% hits;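 active means inhibition exceeding the mean over every tested compound plus 3 SD, cut at about 30% in these data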
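Material: mouse ABHD4 enzyme, wild type; Benchmarks: S159A mutant high control, sample median low control; Buffer or medium: HEPES pH 7.0, NaCl, Pluronic buffer; Signal: fluorescence polarization; Read-out: percent inhibition of probe binding, normalized to plate controls; Timing: pre-incubation 45 min, probe exposure 60 min, at 25 °C; Dosing: 8.92 µM, single dose.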
SIAE primary = human SIAE inhibition, primary screen | SIAE FP-Rh probe binding, fluorescence polarization | AID 1053197 | 370,000 compounds, 0.69% hits | inhibition, % at 9.66 µM | Q9HAT2;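 active means inhibition above a cutoff: mean of compounds within the control limits plus 3 SD of those, cut at about 17% in these data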
HTRA1 inh conf = HTRA1 (human) inhibition, confirmation; shares compounds with HTRA1 inhibitor; recombinant HTRA1, FP-rhodamine activity-based probe, fluorescence polarization; inhibition, % at 5.96 µM; 1,600 compounds, 66% hits; AID 540248;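 active means mean inhibition over three repeats above a set limit taken from the earlier primary screen, cut at about 37% in these data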;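 further: inhibitors block probe binding so polarization drops and inhibition rises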
BSA probe FL = interferes with TAMRA-BSA probe, flagging TCR-CD3 hits. TAMRA-labeled BSA probe fluorescence counterscreen. inhibition, % at 9.4 µM. shares compounds with TCR CD3 inh. 1,200 compounds, 10% hits; in the data active means inhibition above about 23%
TCR-CD3 conf = TCR-CD3 interaction inhibition, confirmation; shares compounds with TCR CD3 inh; TAMRA-labeled TCR probe fluorescence binding assay; inhibition, % at 9.4 µM; 1,200 compounds, 48% hits; AID 652036
mABHD4 conf = confirmation of mouse ABHD4 inhibitors; shares compounds with mABHD4 FP; purified mABHD4, FP-Rh probe fluorescence polarization; inhibition, % at 8.92 µM; 1,800 compounds, 55% hits;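 active means mean inhibition across replicates above the hit cutoff set in the primary screen, cut at about 30% in these data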
TDP2 inh conf = human TDP2 inhibition, confirmation; shares compounds with TDP2 absorb; recombinant human TDP2, absorbance read-out; inhibition, % at 12.8 µM; 1,100 compounds, 22% hits; AID 743263; in the data active means inhibition above about 25%
IN multimer act = counter-screen for LEDGF/p75 integration inhibitors: HIV-1 integrase multimerization activators. AID 1053131. 2,000 compounds, 17% hits. TR-FRET HIV-1 integrase multimerization, biochemical. shares compounds with LEDGF integ inh. activation, % at 7.7 µM; in the data active means activation above about 8.9%
TR-FRET interf = TR-FRET optical interference, LEDGF/p75 integration counter-screen; inhibition, % at 7.7 µM; shares compounds with LEDGF integ inh; TR-FRET optical interference counterscreen, HIV-1 IN multimerization; AID 1053135; 2,000 tested, under 10 active;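 active means inhibition above the mean over all tested compounds plus 3 SD, which no compound reached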
IN-LEDGF confirm = confirmation of HIV-1 LEDGF/p75-dependent integration inhibitors | AID 1053136 | 2,000 compounds, 36% hits | shares compounds with LEDGF integ inh | TR-FRET LEDGF/p75-dependent HIV-1 integration, biochemical | inhibition, % at 3.7 µM; in the data active means inhibition above about 14%
Large screens that a line does not name were inactive (follow-up assays come after a bar, where shown). This is a sample that favours compounds with a hit; in the whole collection about 2.2% have one here. Unless noted, no stated cut-off is given here; in the data, active means inhibition above about 19%; inactive means the rest.

CC(C)CNC(=O)C1Nc2ccc(OC(F)(F)F)cc2C2C=CCC12 (configuration not stated)	none
COc1ccccc1C(=O)N1CCN(C(=O)[C@@H](Cc2ccccc2)NC(=O)[C@H]2O[C@@H](n3cnc(C(N)=O)n3)[C@H](O)[C@@H]2O)CC1	none (no result: HTRA1 inhibitor)
CCn1c(SCC(N)=O)nc2cc(S(=O)(=O)N3CCOCC3)ccc21	none
Cc1ccc(NS(=O)(=O)c2c(C(=O)N3CCOCC3)c(C)n(C)c2C)cc1C	none
COc1ccccc1N1C(=O)CC(Nc2ccc(N3CCOCC3)cc2)C1=O (configuration not stated)	HTRA1 inhibitor 44, LEDGF integ inh 15, mABHD4 FP 46 | HTRA1 inh conf inactive | mABHD4 conf inactive | IN multimer act inactive | TR-FRET interf inactive | IN-LEDGF confirm inactive
CC(C)(C)c1cc(CCC(=O)NCCc2ccccn2)cc(C(C)(C)C)c1O	none
Cc1nc2sc(C(c3ccco3)N3CCN(c4ccccc4F)CC3)c(O)n2n1 (configuration not stated)	none
CN=c1scc(-c2cccs2)n1/N=C/c1ccc(O)c(O)c1O	HTRA1 inhibitor 82, TCR CD3 inh 28, LEDGF integ inh 28, mABHD4 FP 56 | HTRA1 inh conf 73 | BSA probe FL inactive | TCR-CD3 conf 23 | mABHD4 conf 74 | IN multimer act inactive | TR-FRET interf inactive | IN-LEDGF confirm 42
NNC(=O)c1cc(O)c(O)c(O)c1	HTRA1 inhibitor 79, TCR CD3 inh 57, LEDGF integ inh 61, mABHD4 FP 36 | HTRA1 inh conf inactive | mABHD4 conf inactive | IN multimer act 39 | TR-FRET interf inactive | IN-LEDGF confirm 63
O=C(O)c1ccc(NC(=O)C2C3CCC(O3)C2C(=O)O)cc1 (configuration not stated)	none
O=S(=O)(O)c1ccc(O)c2cc(Nc3ccccc3)ccc12	HTRA1 inhibitor 67, TCR CD3 inh 44, LEDGF integ inh 87, mABHD4 FP 78, SIAE primary 55 | HTRA1 inh conf 44 | IN multimer act 66 | TR-FRET interf inactive | IN-LEDGF confirm 77
CCOc1ccc(C(=O)NC(=S)N(Cc2ccccc2)Cc2ccccc2)cc1	none
COc1ccc(NC(=O)COC(=O)C2CC(=O)N(c3ccc(C)cc3)C2)cc1 (configuration not stated)	none
Cc1c2ccccc2nc2c(F)c(NC(C)C)c(F)c(F)c12	HTRA1 inhibitor 57, LEDGF integ inh 13, mABHD4 FP 47 | HTRA1 inh conf inactive | mABHD4 conf inactive | IN multimer act inactive | TR-FRET interf inactive | IN-LEDGF confirm inactive
COc1cc(NC(=O)C2CCCN(S(=O)(=O)c3ccc(C)cc3)C2)cc(OC)c1 (configuration not stated)	none (no result: HTRA1 inhibitor, TCR CD3 inh)
O=c1cc(-c2ccc(O)c(O)c2)oc2c1ccc1ccccc12	HTRA1 inhibitor 66, TCR CD3 inh 40, LEDGF integ inh 51, mABHD4 FP 34 | HTRA1 inh conf 74 | BSA probe FL inactive | TCR-CD3 conf 75 | mABHD4 conf 31 | IN multimer act inactive | TR-FRET interf inactive | IN-LEDGF confirm 68
O=C1C=C(NCCc2cc(Br)c(O)c(Br)c2)C(=O)c2ncccc21	HTRA1 inhibitor 53, TCR CD3 inh 26, LEDGF integ inh 28, TDP2 absorb 48, mABHD4 FP 48 | HTRA1 inh conf 43 | BSA probe FL inactive | TCR-CD3 conf 25 | mABHD4 conf 51 | TDP2 inh conf 60 | IN multimer act 16 | TR-FRET interf inactive | IN-LEDGF confirm 75
Cc1nc2cc(-c3ccsc3-n3c(C)ccc3C)[nH]n2c(=O)c1Cl	HTRA1 inhibitor 38, LEDGF integ inh 48 | HTRA1 inh conf inactive | IN multimer act inactive | TR-FRET interf inactive | IN-LEDGF confirm 33
O=c1ccc2cc(S(=O)(=O)N3CCN(c4ccccc4)CC3)ccc2[nH]1	none
CC(C)CN(CC(C)C)C(=O)c1cn(C(C)c2ccccc2)nn1 (configuration not stated)	none (no result: HTRA1 inhibitor, TCR CD3 inh)
Cc1ccc(C)c(N=Cc2cc3c(cc2[N+](=O)[O-])OCO3)c1	HTRA1 inhibitor 48, LEDGF integ inh 40, mABHD4 FP 50, SIAE primary 27 | HTRA1 inh conf inactive | mABHD4 conf 45 | IN multimer act inactive | TR-FRET interf inactive | IN-LEDGF confirm inactive
COc1cccc(C(=O)Nc2ccccc2)c1	none
O=c1cc(-c2ccccc2)oc2c1ccc1ccccc12	none (no result: HTRA1 inhibitor)
O=C(N/N=C/c1cccnc1)c1cc(O)c(O)c(O)c1	HTRA1 inhibitor 45, TCR CD3 inh 32, LEDGF integ inh 38 | HTRA1 inh conf inactive | BSA probe FL inactive | TCR-CD3 conf 20 | IN multimer act 35 | TR-FRET interf inactive | IN-LEDGF confirm 20
C=CCN=c1scc(-c2ccco2)n1/N=C/c1ccc(O)c(O)c1O	HTRA1 inhibitor 72, TCR CD3 inh 21, LEDGF integ inh 43, mABHD4 FP 49 | HTRA1 inh conf 86 | BSA probe FL inactive | TCR-CD3 conf inactive | mABHD4 conf 60 | IN multimer act inactive | TR-FRET interf inactive | IN-LEDGF confirm 30
Cc1ccc(N=C2NC(=O)CS2)cc1	none
CCCCNc1cccc2c1S(=O)(=O)N(CCCC)CC(COCc1ccccc1)O2 (configuration not stated)	none
CC(=O)C1=C(C)N(Cc2ccc(F)cc2)C(=S)NC1c1cccc(Cl)c1 (configuration not stated)	none (no result: HTRA1 inhibitor)
Cc1c2ccccc2nc2c(F)c(NCCO)c(F)c(F)c12	HTRA1 inhibitor 67, LEDGF integ inh 14, mABHD4 FP 58 | HTRA1 inh conf inactive | mABHD4 conf 52 | IN multimer act inactive | TR-FRET interf inactive | IN-LEDGF confirm inactive
CN1C(=O)[C@@]2(O[C@H]3c4ccccc4C=CN3C3=C2C(=O)CCC3)c2ccccc21	none (no result: HTRA1 inhibitor)
